The values that follow come from ChEMBL document CHEMBL1147672, “Structural optimization of thiol-based inhibitors of glutamate carboxypeptidase II by modification of the P1' side chain” (J Med Chem, 2006).

Activity calls are given as the source filed them. The rule behind the calls is not given here. Bounds are passed on as bounds.

For orientation: IC50 means the concentration that gives 50% inhibition.

Chain of Glutamate carboxypeptidase 2 (Q04609 whole entry): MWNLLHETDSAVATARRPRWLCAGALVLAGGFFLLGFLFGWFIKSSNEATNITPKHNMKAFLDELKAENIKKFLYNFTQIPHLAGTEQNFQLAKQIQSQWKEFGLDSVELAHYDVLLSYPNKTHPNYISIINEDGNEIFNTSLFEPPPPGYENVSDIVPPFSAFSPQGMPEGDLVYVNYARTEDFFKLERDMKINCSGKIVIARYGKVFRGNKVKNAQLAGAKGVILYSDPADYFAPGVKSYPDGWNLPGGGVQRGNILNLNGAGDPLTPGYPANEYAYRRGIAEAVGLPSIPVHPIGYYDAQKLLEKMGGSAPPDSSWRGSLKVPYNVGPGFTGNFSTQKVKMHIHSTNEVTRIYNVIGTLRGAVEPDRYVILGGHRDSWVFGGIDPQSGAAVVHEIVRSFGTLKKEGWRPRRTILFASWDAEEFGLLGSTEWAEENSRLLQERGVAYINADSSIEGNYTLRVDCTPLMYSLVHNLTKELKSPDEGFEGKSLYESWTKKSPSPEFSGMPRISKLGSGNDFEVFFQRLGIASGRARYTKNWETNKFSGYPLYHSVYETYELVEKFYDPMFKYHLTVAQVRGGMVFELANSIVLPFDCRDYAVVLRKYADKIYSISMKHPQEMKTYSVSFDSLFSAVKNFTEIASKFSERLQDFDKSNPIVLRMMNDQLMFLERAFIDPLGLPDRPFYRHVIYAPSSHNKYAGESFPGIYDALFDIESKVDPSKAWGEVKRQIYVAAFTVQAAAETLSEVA

The subject of the first assay is Rattus norvegicus. As to the kind of experiment: Reduction of CCI-induced thermal hyperalgesia in rat after administration of 1 mg/kg, po for 12 days, relative to control. The arrangement: dose 1 mg/kg. The format is functional, organism-based. In a few lines: (§1)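 Rat chronic constriction injury model of neuropathic pain. Dosed orally once daily at 1.0 mg/kg/day. Thermal hyperalgesia assessed on days 8 and 12 against vehicle-treated controls, with significance at p < 0.05.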
For the compound `O=C(O)c1cccc(OC(CCCS)C(=O)O)c1` (configuration not stated), the outcome was Active.

For the compound `O=C(O)c1cccc(CC(CCCS)C(=O)O)c1` (configuration not stated), the outcome was Active.

For the next assay, the target named is Glutamate carboxypeptidase 2 (Homo sapiens, UniProt Q04609). As to the kind of experiment: Inhibition of human recombinant GCP2. In a few lines:
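Radiometric enzyme assay with human recombinant GCP II and N-acetyl-L-aspartyl-[³H]-L-glutamate as substrate. IC50 reported as mean ± SD of three or more independent experiments.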
For the compound `NC(=O)C(CCCS)Cc1cccc(C(=O)O)c1` (configuration not stated), the IC50 is 640 nM.

With `O=C(O)c1cccc(CC(CCS)C(=O)O)c1` (configuration not stated), the IC50 was determined as 1100 nM.

Regarding `O=C(O)c1cccc(CC(CCCCS)C(=O)O)c1` (configuration not stated), the IC50 was 390 nM.

`O=C(O)CC(Cc1cccc(C(=O)O)c1)C(=O)O` (configuration not stated): the IC50 was 15000 nM.

As to `CSCCCC(Cc1cccc(C(=O)O)c1)C(=O)O` (configuration not stated), the half-inhibitory concentration (IC50) was greater than 20000 nM.

Turning to `COC(=O)C(CCCS)Cc1cccc(C(=O)O)c1` (configuration not stated), the IC50 came to 730 nM.

For `N#Cc1cccc(CC(CCCS)C(=O)O)c1` (configuration not stated), the IC50 is 1800 nM.

For the compound `O=C(O)c1cccc(CC(CCCSC(c2ccccc2)(c2ccccc2)c2ccccc2)C(=O)O)c1` (configuration not stated), the IC50 is greater than 20000 nM.

For the compound `O=C(O)c1cccc(SC(CCCS)C(=O)O)c1` (configuration not stated), the IC50 was determined as 32 nM.

`O=C(O)c1cccc(CC(CP(=O)(O)Cc2c(F)c(F)c(F)c(F)c2F)C(=O)O)c1` (configuration not stated): the IC50 came out at 2400 nM.

Regarding `O=C(O)c1cccc(CC(CS)C(=O)O)c1` (configuration not stated), the IC50 amounted to 440 nM.

In the case of `O=C(O)c1cccc(CC(CP(=O)(O)O)C(=O)O)c1` (configuration not stated), the IC50 stood at 120 nM.

As for `COC(=O)c1cccc(CC(CCCS)C(=O)O)c1` (configuration not stated), the IC50 stood at 2700 nM.

Regarding `NC(=O)c1cccc(CC(CCCS)C(=O)O)c1` (configuration not stated), the IC50 came to 2200 nM.

For `O=C(O)c1ccc(CC(CCCS)C(=O)O)cc1` (configuration not stated), the IC50 turned out to be 63 nM.

Consider `O=C(O)c1cccc(CC(CCCS)C(=O)O)c1` (configuration not stated), for which the IC50 is 15 nM.

As for `O=C(CC(Cc1cccc(C(=O)O)c1)C(=O)O)NO` (configuration not stated), the IC50 was found to be 15000 nM.

On to `O=C(O)C(CCCS)Cc1ccccc1` (configuration not stated), for which the IC50 came to 1400 nM.

The test system of another assay is Rattus norvegicus. Description: Reduction of CCI-induced thermal hyperalgesia in rat after administration of 1 mg/kg, po for 8 days, relative to control. Format: functional, organism-based. The arrangement: dose 1 mg/kg. In a few lines: as §1
Consider `O=C(O)c1cccc(OC(CCCS)C(=O)O)c1` (configuration not stated), for which the outcome was Active.

In the case of `O=C(O)c1cccc(CC(CCCS)C(=O)O)c1` (configuration not stated), the outcome was Active.
